Assay results published in ChEMBL document CHEMBL4613310, “Glycans Meet Sphingolipids: Structure-Based Design of Glycan Containing Analogues of a Sphingosine Kinase Inhibitor” (2020).
Calls of active or inactive are those of the source. The rule behind the calls is not given here.

Key:
C2C12 [1] = test: (§1) Inhibition of TGFbeta1-induced fibrosis in mouse C2C12 cells assessed as reduction in alphaSMA protein expression level at 10 uM preincubated for 30 mins followed by TGFbeta1 addition and measured after 48 hrs by Western blot analysis; assay type: functional, cell-based
In short: (§2)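 C2C12 myoblasts were seeded to 80% confluence. Cells received 10 μM inhibitor and 5.0 ng/mL TGFβ1, with inhibitor exposure of 30 min or 2 h. α-SMA and SMα22 were detected by Western blot with specific antibodies. Bands were quantified by densitometry and normalized to β-actin. Results are fold change over untreated control, mean ± SD of three independent experiments. Two-way ANOVA with Bonferroni post hoc test.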

C2C12 [2] = test: Inhibition of TGFbeta1-induced fibrosis in mouse C2C12 cells assessed as reduction in SMalpha22 protein expression level at 10 uM preincubated for 30 mins followed by TGFbeta1 addition and measured after 48 hrs by Western blot analysis; assay type: functional, cell-based; in short: as §2
C2C12 [3] = test: as §1, with “120” for “30”, “DAPI and rhodamine phalloidin staining based laser scanning confocal microscopic method relative to control” for “Western blot analysis”; assay type: functional
In short: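 C2C12 cells were serum-starved for 24 h, preincubated 2 h with 10 μM inhibitor, then treated with 5.0 ng/mL TGFβ1 for 48 h. Confocal immunofluorescence used an anti-αSMA primary antibody with a fluorescein-conjugated anti-mouse secondary antibody. αSMA localization was assessed relative to F-actin microfilaments.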

C2C12 [4] = test: Inhibition of TGFbeta1-induced fibrosis in mouse C2C12 cells assessed as reduction in alphaSMA protein expression level at 10 uM preincubated for 30 mins followed by TGFbeta1 addition and measured after 48 hrs by Western blot analysis relative to control; assay type: functional; in short: as §2
C2C12 [5] = test: Inhibition of TGFbeta1-induced fibrosis in mouse C2C12 cells assessed as reduction in SMalpha22 protein expression level at 10 uM preincubated for 2 hrs followed by TGFbeta1 addition and measured after 48 hrs by Western blot analysis; assay type: functional, cell-based; in short: as §2
C2C12 [6] = test: Inhibition of TGFbeta1-induced fibrosis in mouse C2C12 cells assessed as reduction in caveolin3 protein expression level preincubated for 2 hrs followed by TGFbeta1 addition and measured after 48 hrs by Western blot analysis relative to control; assay type: functional
C2C12 [7] = test: Inhibition of TGFbeta1-induced fibrosis in mouse C2C12 cells preincubated for 2 hrs followed by TGFbeta1 addition and measured after 48 hrs by Western blot analysis relative to control

## CC(=O)N[C@H]1[C@H](OCc2ccc(COc3cc(C)cc(CS(=O)(=O)c4ccccc4)c3)cc2)O[C@H](CO)[C@@H](O)[C@@H]1O
C2C12 [1]
  inhibition: Active

## Cc1cc(CS(=O)(=O)c2ccccc2)cc(OCc2ccc(CO[C@@H]3O[C@H](CO)[C@H](O)[C@H](O)[C@H]3O)cc2)c1
C2C12 [1]
  inhibition: inactive
C2C12 [2]
  inhibition: inactive

## Cc1cc(CS(=O)(=O)c2ccccc2)cc(OCc2ccc(CN3CCC[C@@H]3CO)cc2)c1
C2C12 [1]
  inhibition: Active
C2C12 [2]
  inhibition: Active
C2C12 [3]
  inhibition at 10 µM: 100%

## CC(=O)OC[C@H]1O[C@@H](OCc2ccc(COc3cc(C)cc(CS(=O)(=O)c4ccccc4)c3)cc2)[C@H](OC(C)=O)[C@@H](OC(C)=O)[C@@H]1OC(C)=O
C2C12 [1]
  inhibition: Active
C2C12 [2]
  inhibition: Active
C2C12 [4]
  inhibition at 10 µM: 100%
C2C12 [5]
  inhibition: Active
C2C12 [3]
  inhibition at 10 µM: 100%
C2C12 [6]
  inhibition (INH): 100%

## Cc1cc(CS(=O)(=O)c2ccccc2)cc(OCc2ccc(CO[C@@H]3O[C@H](CO)[C@@H](O)[C@H](O)[C@H]3O)cc2)c1
C2C12 [1]
  inhibition: Active
C2C12 [2]
  inhibition: Active
C2C12 [3]
  inhibition at 10 µM: 100%
C2C12 [7]
  inhibition (INH): 100%
